Test results from ChEMBL document CHEMBL3739312, “Triazole-curcuminoids: A new class of derivatives for 'tuning' curcumin bioactivities?” (Bioorg Med Chem, 2016).
The source made the active and inactive calls. The rule behind the calls is not given here.

What was measured:
Tubulin (Homo sapiens) [1] = target: T1, Tubulin (Homo sapiens) (UniProt P68371+Q9H4B7+P0DPH7+P68366+Q13509+Q71U36+P04350+Q3ZCM7+P07437+P68363+Q9BQE3+Q6PEY2+Q13885+Q9BVA1+Q9BUF5); test: Inhibition of tubulin polymerization in human HeLa cells assessed as increase in soluble fraction incubated for 16 hrs by cellular assay; assay type: cell-based
In short: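 HeLa cells exposed 16 h; proteins extracted in presence of paclitaxel, pelletable and soluble fractions separated and resolved by SDS–PAGE.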

HeLa [2] = test: Antiproliferative activity against human HeLa cells assessed as cell viability at 40 uM after 48 hrs relative to control; assay type: functional; details: read-out: Activity
In short: (§1)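 Single fixed concentration of 40 µM against HeLa or SH-SY5Y cells; viability given as mean ± S.E.M., n = 8 from two separate experiments.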

SH-SY5Y [3] = test: Antiproliferative activity against human SH-SY5Y cells assessed as cell viability at 40 uM after 48 hrs relative to control; assay type: functional; details: read-out: Activity; in short: as §1
Tubulin (Homo sapiens) [4] = target: T1, Tubulin (Homo sapiens); test: Inhibition of tubulin (unknown origin) polymerization up to 60 uM; assay type: protein-complex assay
In short: (§2)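 Cell-free fluorescence-based tubulin polymerization kit; compound tested from 10 µM up to 60 µM.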

SH-SY5Y [5] = test: Antiproliferative activity against human SH-SY5Y cells assessed as cell viability after 48 hrs; assay type: functional, cell-based
HeLa [6] = test: Antiproliferative activity against human HeLa cells assessed as cell viability after 48 hrs; assay type: functional, cell-based
HeLa [7] = test: Potentiation of TNFalpha-induced NFkappaB activation in human HeLa cells at 3 uM incubated for 6 hrs by luciferase reporter gene assay; assay type: cell-based
In short: (§3)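 HeLa NF-κB luciferase reporter: cells plated at 5 × 10³/well; after 8 h, TNFα (20 ng/mL) applied for 6 h with or without compound. Firefly luciferase normalized to pRLTK Renilla by dual-luciferase read-out; n = 6–11 from 3–6 experiments.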

HeLa [8] = test: Inhibition of TNFalpha-induced NFkappaB activation assessed as TNFalpha-induced transcription level in human HeLa cells at 30 uM incubated for 6 hrs by luciferase reporter gene assay; assay type: cell-based; design: scale not given: the % may be the effect or the level left; in short: as §3
HeLa [9] = test: Cell cycle arrest in human HeLa cells assessed as accumulation at […] phase at IC50 to 2 times IC50 after 16 hrs by FACS analysis; assay type: functional, cell-based
In short: (§4)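 HeLa cells seeded at 6 × 10⁵ cells/well, starved overnight, then exposed at IC50, 2× and 3× IC50 for 8 h or 16 h. Cells fixed in 70% EtOH overnight at −20 °C, then RNase-treated (100 µg/mL, 1 h, 37 °C) before cell-cycle phase analysis.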

HeLa [10] = test: Cell cycle arrest in human HeLa cells at IC50 to 2 times IC50 after 8 hrs by FACS analysis; assay type: functional, cell-based; in short: as §4
Tubulin (Homo sapiens) [11] = target: T1, Tubulin (Homo sapiens); test: Inhibition of tubulin (unknown origin) polymerization at 10 uM; assay type: protein-complex assay; in short: as §2

inhibition (Tubulin (Homo sapiens) [1]) | Activity (Tubulin (Homo sapiens) [4]) | IC50 (SH-SY5Y [5]) | IC50 (HeLa [6]) | inhibition (Tubulin (Homo sapiens) [4]) | Activity (Tubulin (Homo sapiens) [11]) | Structure (SMILES) | viability at 40 µM (HeLa [2]) | viability at 40 µM (SH-SY5Y [3]) | fold change (FC) (HeLa [7]) | Activity (HeLa [8]) | Activity (HeLa [9]) | Activity (HeLa [10])
inactive | inactive | 17.8 µM | 36.4 µM |  |  | COc1cc(/C=C/c2cn(/C=C/c3ccc(O)c(OC)c3)nn2)ccc1O | 50.5% | 36.1% | 2 | 48% |  | 
 |  |  |  |  |  | COc1ccc(/C=C/c2cn(/C=C/c3ccc(O)c(OC)c3)nn2)cc1 | 67.9% | 50% |  | 146% |  | 
 |  |  |  |  |  | COc1cccc(/C=C/c2cn(/C=C/c3ccc(O)c(OC)c3)nn2)c1 (mixture of isomers) | 38.7% | 65.3% |  | 88.9% |  | 
 |  |  |  |  |  | COc1cccc(/C=C/n2cc(/C=C/c3ccc(O)cc3)nn2)c1 | 41.9% | 68.9% |  | 94.3% |  | 
inactive | inactive |  |  |  |  | COc1cccc(/C=C/n2cc(/C=C/c3cc(OC)c(OC)c(OC)c3)nn2)c1 | 77.9% | 99.9% |  | 42.2% |  | 
 |  |  |  |  |  | COc1cc(/C=C/c2cn(/C=C/c3ccccc3)nn2)ccc1O | 79.5% | 110% |  | 138% |  | 
 |  |  |  |  |  | COc1cc(/C=C/n2cc(/C=C/c3ccc(O)cc3)nn2)ccc1O | 83.5% | 50.3% |  | 73.2% |  | 
 |  |  |  |  |  | COc1cccc(/C=C/n2cc(/C=C/c3ccc(O)c(OC)c3)nn2)c1 | 66.9% | 66.3% |  | 57% |  | 
 |  |  |  |  |  | COc1ccc(/C=C/c2cn(/C=C/c3cccc(OC)c3)nn2)cc1 | 55.1% | 52% |  | 81.3% |  | 
 |  | 17 µM | 18.7 µM |  |  | COc1cccc(/C=C/n2cc(/C=C/c3ccc(O)c(O)c3)nn2)c1 | 16.6% | 27.7% |  | 97% |  | 
 |  |  |  |  |  | Oc1ccc(/C=C/c2cn(/C=C/c3ccccc3)nn2)cc1 | 39.5% | 70.6% |  | 85.4% |  | 
 |  |  |  |  |  | Oc1ccc(/C=C/n2cc(/C=C/c3ccc(O)c(O)c3)nn2)cc1 | 60.1% | 60.4% |  | 124% |  | 
 |  | 9 µM | 17.2 µM |  |  | COc1cccc(/C=C/c2cn(/C=C/c3ccc(O)cc3)nn2)c1 | 30.4% | 37.9% |  | 61.5% |  | 
 |  |  |  |  |  | Oc1ccc(/C=C/n2cc(/C=C/c3ccccc3)nn2)cc1 | 50.7% | 48% |  | 88.9% |  | 
 |  |  |  |  |  | Oc1ccc(/C=C/c2cn(/C=C/c3ccccc3)nn2)cc1O | 18.4% | 40.1% |  | 167% |  | 
inactive | inactive | 7.8 µM | 13.6 µM |  |  | COc1cc(/C=C/n2cc(/C=C/c3cc(OC)c(OC)c(OC)c3)nn2)ccc1O | 23% | 23.5% |  | 27.5% | Active | inactive
 |  |  |  |  |  | COc1cccc(/C=C/c2cn(/C=C/c3cccc(OC)c3)nn2)c1 | 92.8% | 71.4% |  | 71% |  | 
 |  | 11.3 µM | 34 µM |  |  | COc1ccc(/C=C/c2cn(/C=C/c3ccc(O)cc3)nn2)cc1 | 66.3% | 25.7% |  | 131% |  | 
 |  |  |  |  |  | COc1ccc(/C=C/c2cn(/C=C/c3ccccc3)nn2)cc1 | 69.2% | 126% |  | 74.5% |  | 
 |  |  |  |  |  | Oc1ccc(/C=C/c2cn(/C=C/c3ccc(O)cc3)nn2)cc1 | 55.3% | 49.6% |  | 112% |  | 
 |  |  |  |  |  | COc1cc(/C=C/c2cn(/C=C/c3ccccc3)nn2)cc(OC)c1OC | 52.1% | 69.2% |  | 65.3% |  | 
 |  |  |  |  |  | COc1cccc(/C=C/n2cc(/C=C/c3ccccc3)nn2)c1 | 82.1% | 107% |  | 76.1% |  | 
 |  |  |  |  |  | COc1cc(/C=C/c2cn(/C=C/c3ccc(O)cc3)nn2)ccc1O | 56.8% | 55.4% |  | 96% |  | 
inactive |  | 16.1 µM | 21.8 µM | Active | inactive | COc1cc(/C=C/C(=O)CC(=O)/C=C/c2ccc(O)c(OC)c2)ccc1O [CURCUMIN] | 42.5% | 22.6% |  | 60.5% | Active | inactive
 |  |  |  |  |  | COc1cccc(/C=C/c2cn(/C=C/c3ccccc3)nn2)c1 | 93.9% | 88.7% |  | 87% |  | 
inactive | inactive | 6.9 µM | 11.7 µM |  |  | COc1ccc(/C=C/c2cn(/C=C/c3ccc(O)c(OC)c3)nn2)cc1O | 7.9% | 18.1% |  | 15.3% | Active | inactive
 |  |  |  |  |  | C(=C\c1cn(/C=C/c2ccccc2)nn1)/c1ccccc1 | 70% | 118% |  | 79.9% |  | 
inactive | inactive | 1.7 µM | 1.5 µM |  |  | COc1cc(/C=C/c2cn(/C=C/c3ccc(O)cc3)nn2)cc(OC)c1OC | 19.2% | 21.3% |  | 14.6% | Active | inactive
 |  |  |  |  |  | COc1cc(/C=C/n2cc(/C=C/c3ccccc3)nn2)ccc1O | 84.3% | 86.7% |  | 144% |  | 
